Measurements: publication PMC10548513 (Chemical Science, 2023)
Positions of bridges follow the written chain, without caps; N, C: chain ends. Non-standard residues stand in square brackets, D forms with d. Residues, ends and D or L forms follow the SMILES beside them. No end group written: not given here. R8 = C=CCCCCCC[C@@](C)(N)C(=O)O; S5 = C=CCCC[C@](C)(N)C(=O)O

Experiments:
HeLa cells [1] = test: Peptide cytotoxicity, WST-8; format: cell-based; conditions: 24 h; for Cytotoxicity at 30 µM: peptide 30 µM; for Cytotoxicity at 10 µM: peptide 10 µM
HeLa cells [2] = test: Luciferase reporter assay, transfection of pDNA with peptide/pDNA complexes; format: cell-based; conditions: N/P ratio 16, 24 h
In short: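 Peptide/pDNA complexes were made with luciferase-encoding (rLuc) pDNA at an N/P charge ratio (peptide cationic residues to pDNA phosphate) of 8 or 16. They were added to HeLa cells for 24 h. Transfection was read as luminescence, given as RLU normalized to blank; n = 3, mean ± standard deviation.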

Huh-7-Luc cells = test: RNAi assay by luciferase assay, peptide/siRNA complexes; format: cell-based, human; conditions: peptide/Luc-siRNA complex, N/P ratio 16, 48 h, n = 5
In short: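 Complexes of peptide with firefly GL3 luciferase siRNA, or scrambled-sequence control siRNA, were prepared at N/P 8 or 16. They were added to Huh-7 cells stably expressing luciferase and incubated for 48 h. Silencing was measured as loss of luminescence; n = 5, mean ± standard deviation.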

[3] = Relative hydrophobicity by UPLC retention time; format: physicochemical; conditions: comparison among stapled peptides st4-1–6 and st7-1–6 (Table S1)

Row | Molecule | Cytotoxicity at 30 µM (HeLa cells [1]) | Transfection efficiency of pDNA relative to st7-5 (HeLa cells [2]) | Cytotoxicity at 10 µM (HeLa cells [1]) | Reduction of the luminescence signal (gene silencing) with Luc-siRNA (Huh-7-Luc cells) [%] | Relative hydrophobicity from UPLC retention times [3]
1 | GIGKFLHSAKKFGKAFVGEIMNS-NH2 [Magainin 2, reference compound] | did not exhibit cytotoxicity |  |  |  | 
2 | CC[C@H](C)[C@H](NC(=O)CN)C(=O)N[C@@H](CCCNC(=N)N)C(=O)N[C@@H](CCCNC(=N)N)C(=O)N[C@@H](Cc1ccccc1)C(=O)N[C@@H](CC(C)C)C(=O)N[C@@H](CCCNC(=N)N)C(=O)N[C@]1(C)CCCCCCC=CCCC[C@@](C)(C(=O)N[C@@H](Cc2ccccc2)C(=O)N[C@@H](CCCNC(=N)N)C(N)=O)NC(=O)[C@H](CCCNC(=N)N)NC(=O)[C@H](C(C)C)NC(=O)[C@H](Cc2ccccc2)NC(=O)[C@H](CCCNC(=N)N)NC(=O)[C@H](CCCNC(=N)N)NC(=O)[C@H](C)NC1=O [st7-5_R] (H-GIRRFLR[R8]ARRFVR[S5]FR-NH2; staple 8-15) |  | about 100 times | did not show significant cytotoxicity | ~70 | 
3 | CC[C@H](C)[C@H](NC(=O)CN)C(=O)N[C@@H](CCCCN)C(=O)N[C@@H](CCCCN)C(=O)N[C@@H](Cc1ccccc1)C(=O)N[C@@H](CC(C)C)C(=O)N[C@@H](CCCCN)C(=O)N[C@]1(C)CCCCCCC=CCCC[C@@](C)(C(=O)N[C@@H](Cc2ccccc2)C(=O)N[C@@H](CCCCN)C(N)=O)NC(=O)[C@H](CCCCN)NC(=O)[C@H](C(C)C)NC(=O)[C@H](Cc2ccccc2)NC(=O)[C@H](CCCCN)NC(=O)[C@H](CCCCN)NC(=O)[C@H](C)NC1=O [st7-5] (H-GIKKFLK[R8]AKKFVK[S5]FK-NH2; staple 8-15) |  |  | did not show significant cytotoxicity |  | most hydrophobic
4 | GIKKFLKSAKKFVKAFK-NH2 [Pep-1] | did not exhibit cytotoxicity |  |  |  | 
